Measured values as given in ChEMBL document CHEMBL4334465, “SAR Studies on Aromatic Acylhydrazone-Based Inhibitors of Fungal Sphingolipid Synthesis as Next-Generation Antifungal Agents” (J Med Chem, 2019).
≈ marks a conversion by molar mass, not a printed value.

How the values were obtained:
Cryptococcus neoformans [1] = test: Antifungal activity against Cryptococcus neoformans H99 measured after 24 to 72 hrs; type: functional; conditions: var grubii H99
Procedure, shortened: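 Modified CLSI broth microdilution with inoculum per M27A3. Compounds were serially diluted 32 to 0.03 μg/mL. Media: C. neoformans in HEPES-buffered YNB without amino acids (pH 7.0, 2% glucose); Candida strains in YNB without ammonium sulfate or amino acids plus 1% asparagine (pH 7.0, 2% glucose); A. fumigatus in RPMI (pH 7.0, 2% glucose).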

Cryptococcus neoformans [2] = test: Fungicidal activity against Cryptococcus neoformans H99 measured after 48 hrs by time-kill assay; type: functional, var grubii H99
Procedure, shortened: (§1)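 Overnight C. neoformans washed in PBS and resuspended in HEPES-buffered YNB, pH 7.4. 2 × 10⁴ cells exposed to a range of drug concentrations in 10 mL with 0.5% DMSO final, at 37°C, 5% CO₂, shaking at 200 rpm. Aliquots sampled over 96 h, diluted and plated on YPD; CFU counted after 48 h at 30°C.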

HepG2 = test: Cytotoxicity against human HepG2 cells after 24 to 48 hrs by MTT assay; type: functional; conditions: read-out: LD50 (the source's name)
Procedure, shortened: (§2)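 A549 and HepG2 kept in DMEM with 10% FBS and 1% pen-strep. At passage 7, seeded at 10⁵ cells/well and allowed to adhere 14 h. Compound added at 0.03–128 μg/mL, untreated wells as controls. Incubation 37°C, 5% CO₂ for 24 or 48 h. MTT (5 mg/mL in PBS) added for 4 h, formazan dissolved in DMSO, OD570.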

[3] = Selectivity index, ratio of LD50 for human A549 cells to MIC80 for Cryptococcus neoformans H99; type: toxicity; conditions: read-out: Selectivity Index
Procedure, shortened: (§3)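 SI = LD₅₀/MIC₈₀. Cytotoxicity: A549 or HepG2 cells (DMEM, 10% FBS, passage 7, 10⁵ cells/well) adhered 14 h, then exposed to 0.03–128 μg/mL for 24 or 48 h at 37°C, 5% CO₂; MTT 4 h, formazan dissolved in DMSO, read at 570 nm. MIC₈₀ against C. neoformans from broth microdilution in HEPES-buffered YNB, pH 7.0.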

A549 = test: Cytotoxicity against human A549 cells after 24 to 48 hrs by MTT assay; type: functional; conditions: read-out: LD50 (the source's name); procedure, shortened: as §2
[4] = Selectivity index, ratio of LD50 for human HepG2 cells to MIC80 for Cryptococcus neoformans H99; type: toxicity; conditions: read-out: Selectivity Index; procedure, shortened: as §3
Cryptococcus neoformans [5] = test: Fungicidal activity against Cryptococcus neoformans H99 measured after 24 hrs by time-kill assay; type: functional, var grubii H99; procedure, shortened: as §1

Structure (SMILES) | MIC80 (Cryptococcus neoformans [1]) | MFC100 (Cryptococcus neoformans [2]) | CC50 (HepG2) | selectivity ratio [3] | CC50 (A549) | selectivity ratio [4] | MFC100 (Cryptococcus neoformans [5])
CN(C)c1ccc(C(=O)N/N=C/c2cc(Br)ccc2O)cc1 | > 16 mg/L | – | – | – | – | – | –
C/C(=N\NC(=O)c1ccc(Br)cc1Br)c1cc(Br)cc(Br)c1O | > 16 mg/L | – | – | – | – | – | –
O=C(N/N=C/c1cc(Br)cc(Br)c1O)c1cccc(C(F)(F)F)c1 | 2 mg/L (≈ 4.29 µM) | – | – | – | – | – | –
O=C(N/N=C/c1ccc(Br)cc1O)c1cccc(C(F)(F)F)c1 | 0.5 mg/L (≈ 1.29 µM) | 2 mg/L (≈ 5.17 µM) | 16 mg/L (≈ 41.3 µM) | 128 | 64 mg/L (≈ 165 µM) | 32 | –
O=C(N/N=C/c1c(O)ccc2ccccc12)c1ccc(Br)cc1Br | 0.12 mg/L (≈ 0.268 µM) | 0.5 mg/L (≈ 1.12 µM) | 64 mg/L (≈ 143 µM) | 133 | 16 mg/L (≈ 35.7 µM) | 533 | –
O=C(N/N=C/c1cc(Br)cc(Br)c1O)c1cccc(C(=O)N/N=C/c2cc(Br)cc(Br)c2O)c1 | > 16 mg/L | – | – | – | – | – | –
Cc1ccc(O)c(/C=N/NC(=O)c2cccc(Br)c2Br)c1 | > 16 mg/L | – | – | – | – | – | –
C/C(=N\NC(=O)c1cc(Br)ccc1Br)c1cc(Br)cc(Br)c1O | > 16 mg/L | – | – | – | – | – | –
O=C(c1ccc(Br)cc1)n1ccc(-c2cc(Br)cc(Br)c2O)n1 | > 16 mg/L | – | – | – | – | – | –
O=C(N/N=C/c1cc(Cl)ccc1O)c1ccc(Br)c(Br)c1 | 0.06 mg/L (≈ 0.139 µM) | 1 mg/L (≈ 2.31 µM) | 32 mg/L (≈ 74 µM) | 267 | 16 mg/L (≈ 37 µM) | 533 | –
Cc1ccc(O)c(/C=N/NC(=O)c2cc(Br)ccc2Br)c1 | 1 mg/L (≈ 2.43 µM) | 0.5 mg/L (≈ 1.21 µM) | 32 mg/L (≈ 77.7 µM) | 32 | 32 mg/L (≈ 77.7 µM) | 32 | –
O=C(N/N=C/c1cc(Cl)cc(Cl)c1O)c1cc(Br)ccc1Br | 0.5 mg/L (≈ 1.07 µM) | – | 32 mg/L (≈ 68.5 µM) | 64 | 32 mg/L (≈ 68.5 µM) | 64 | 0.25 mg/L (≈ 0.535 µM)
O=C(N/N=C/c1cc(Br)ccc1O)c1cccc(C(=O)N/N=C/c2cc(Br)ccc2O)c1 | > 16 mg/L | – | – | – | – | – | –
Cc1ccccc1C(=O)N/N=C/c1cc(C#N)ccc1O | 4 mg/L (≈ 14.3 µM) | – | – | – | – | – | –
O=C(N/N=C/c1cc(Br)cc(Br)c1O)c1ccc(CF)cc1 | 0.5 mg/L (≈ 1.16 µM) | – | 16 mg/L (≈ 37.2 µM) | 32 | 16 mg/L (≈ 37.2 µM) | 32 | 0.5 mg/L (≈ 1.16 µM)
Nc1ccc(C(=O)N/N=C/c2ccc(Br)cc2O)cc1 | 4 mg/L (≈ 12 µM) | – | – | – | – | – | –
Cc1ccc(O)c(/C=N/NC(=O)c2cc(Br)cc(Br)c2)c1 | 0.5 mg/L (≈ 1.21 µM) | – | 16 mg/L (≈ 38.8 µM) | 64 | 32 mg/L (≈ 77.7 µM) | 32 | 1 mg/L (≈ 2.43 µM)
O=C(N/N=C/c1cc(Cl)ccc1O)c1cc(Br)ccc1Br | 0.25 mg/L (≈ 0.578 µM) | – | 32 mg/L (≈ 74 µM) | 236 | 59 mg/L (≈ 136 µM) | 128 | 0.25 mg/L (≈ 0.578 µM)
O=C(N/N=C/c1ccc(Br)cc1O)c1ccc(OC(F)F)cc1 | 0.12 mg/L (≈ 0.312 µM) | – | 32 mg/L (≈ 83.1 µM) | 267 | 32 mg/L (≈ 83.1 µM) | 267 | 1 mg/L (≈ 2.6 µM)
CN(C)c1ccc(C(=O)N/N=C/c2c(O)ccc3ccccc23)cc1 | 0.5 mg/L (≈ 1.5 µM) | – | 16 mg/L (≈ 48 µM) | 64 | 32 mg/L (≈ 96 µM) | – | 2 mg/L (≈ 6 µM)
Cc1ccccc1C(=O)N/N=C/c1cc(C(F)(F)F)ccc1O | 8 mg/L (≈ 24.8 µM) | – | – | – | – | – | –
O=C(N/N=C/c1cc(Br)cc(Br)c1O)c1cc(Br)cc(Br)c1 | > 16 mg/L | – | – | – | – | – | –
O=C(N/N=C/c1cc(Cl)cc(Cl)c1O)c1cccc(Br)c1Br | 1 mg/L (≈ 2.14 µM) | 1 mg/L (≈ 2.14 µM) | 16 mg/L (≈ 34.3 µM) | 64 | 64 mg/L (≈ 137 µM) | 16 | –

Structure (SMILES) | MIC80 (Cryptococcus neoformans [1]) | MFC100 (Cryptococcus neoformans [2]) | CC50 (HepG2) | selectivity ratio [3] | CC50 (A549) | selectivity ratio [4] | MFC100 (Cryptococcus neoformans [5])
O=C(N/N=C/c1cc(F)ccc1O)c1cc(Br)ccc1Br | > 16 mg/L | – | – | – | – | – | –
O=C(N/N=C/c1cc(Br)cc(Br)c1O)c1cccc(Br)c1Br | 0.5 mg/L (≈ 0.9 µM) | 2 mg/L (≈ 3.6 µM) | 16 mg/L (≈ 28.8 µM) | 64 | 32 mg/L (≈ 57.6 µM) | 32 | –
O=C(N/N=C/c1cc(Br)cc(Br)c1O)c1cccc(OC(F)(F)F)c1 | 4 mg/L (≈ 8.3 µM) | – | – | – | – | – | –
CC(=O)Nc1ccc(C(=O)N/N=C/c2ccc(Br)cc2O)cc1 | > 16 mg/L | – | – | – | – | – | –
C/C(=N\NC(=O)c1cc(Br)ccc1Br)c1cc(Br)ccc1O | > 16 mg/L | – | – | – | – | – | –
N#Cc1ccc(O)c(/C=N/NC(=O)c2ccc(Br)cc2Br)c1 | 8 mg/L (≈ 18.9 µM) | – | – | – | – | – | –
Cc1ccc(O)c(/C=N/NC(=O)c2cc(Br)ccc2O)c1 | 0.25 mg/L (≈ 0.716 µM) | – | 16 mg/L (≈ 45.8 µM) | 64 | 16 mg/L (≈ 45.8 µM) | 64 | 0.5 mg/L (≈ 1.43 µM)
Cc1ccccc1-c1nnc(-c2cc(Br)ccc2O)o1 | > 16 mg/L | – | – | – | – | – | –
O=C(N/N=C/c1cc(Br)ccc1O)c1cc(Br)ccc1Br | 0.25 mg/L (≈ 0.524 µM) | 1 mg/L (≈ 2.1 µM) | 32 mg/L (≈ 67.1 µM) | 64 | 16 mg/L (≈ 33.5 µM) | 128 | –
O=C(N/N=C/c1cc(Cl)ccc1O)c1cccc(F)c1F | 1 mg/L (≈ 3.22 µM) | 0.5 mg/L (≈ 1.61 µM) | 32 mg/L (≈ 103 µM) | 72 | 72 mg/L (≈ 232 µM) | 32 | –
Cc1ccc(O)c(/C=N/NC(=O)c2cc(Br)cc(Br)c2O)c1 | 0.25 mg/L (≈ 0.584 µM) | – | 8 mg/L (≈ 18.7 µM) | 16 | 4 mg/L (≈ 9.34 µM) | 32 | 0.25 mg/L (≈ 0.584 µM)
O=C(N/N=C/c1ccc(Br)cc1O)c1cccc(Br)c1Br | > 16 mg/L | – | – | – | – | – | –
CN(/N=C/c1cc(Br)cc(Br)c1O)C(=O)c1ccc(Br)cc1 | > 16 mg/L | – | – | – | – | – | –
C/C(=N\NC(=O)c1ccc(Br)cc1Br)c1cc(Br)ccc1O | > 16 mg/L | – | – | – | – | – | –
O=C(N/N=C/c1c(O)ccc2ccccc12)c1cc(Br)cc(Br)c1 | 0.25 mg/L (≈ 0.558 µM) | – | 4 mg/L (≈ 8.93 µM) | 8 | 2 mg/L (≈ 4.46 µM) | 16 | 0.5 mg/L (≈ 1.12 µM)
O=C(N/N=C/c1c(O)ccc2ccccc12)c1cccc(Br)c1Br | > 16 mg/L | – | – | – | – | – | –
O=C(N/N=C/c1cc(Br)ccc1O)c1cccc(OC(F)F)c1 | 0.12 mg/L (≈ 0.312 µM) | – | 64 mg/L (≈ 166 µM) | 66.6 | 8 mg/L (≈ 20.8 µM) | 533 | 1 mg/L (≈ 2.6 µM)
O=C(N/N=C/c1c(O)ccc2ccccc12)c1cc(Br)ccc1Br | 0.25 mg/L (≈ 0.558 µM) | – | 16 mg/L (≈ 35.7 µM) | 128 | 32 mg/L (≈ 71.4 µM) | 64 | 0.25 mg/L (≈ 0.558 µM)
O=C(N/N=C/c1cc(OC(F)(F)F)ccc1O)c1ccc(Br)cc1Br | 0.25 mg/L (≈ 0.519 µM) | – | 64 mg/L (≈ 133 µM) | 128 | 32 mg/L (≈ 66.4 µM) | 256 | 2 mg/L (≈ 4.15 µM)
O=C(N/N=C/c1cc(Br)cc(Br)c1O)c1ccc(F)cc1 | 0.12 mg/L (≈ 0.288 µM) | – | 32 mg/L (≈ 76.9 µM) | 267 | 32 mg/L (≈ 76.9 µM) | 267 | 0.25 mg/L (≈ 0.601 µM)
O=C(N/N=C/c1cc(Cl)cc(Cl)c1O)c1cc(Br)cc(Br)c1 | 0.5 mg/L (≈ 1.07 µM) | – | 64 mg/L (≈ 137 µM) | 128 | 64 mg/L (≈ 137 µM) | 128 | 0.5 mg/L (≈ 1.07 µM)
Cc1ccc(O)c(/C=N/NC(=O)c2ccc(Br)cc2Br)c1 | 1 mg/L (≈ 2.43 µM) | – | 16 mg/L (≈ 38.8 µM) | 32 | 32 mg/L (≈ 77.7 µM) | 16 | 2 mg/L (≈ 4.85 µM)
